Screening results: PubChem, The Scripps Research Institute Molecular Screening Center
In the library only some 1.8% were active in any assay of this set; here they are far more common.
NPY-Y2 PAM-ag: potentiators or agonists of human neuropeptide Y receptor Y2. activation, % at 3.6 µM. AID 1359. 220,000 compounds, 0.45% hits. cells expressing NPY-Y2, potentiator/agonist read-out. P49146; in the data active = activation above about 27%;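 also: cells stimulated with NPY near EC25 plus isoproterenol at EC100; 0% = vehicle plus submaximal agonist and 100% = vehicle plus saturating agonist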
NPY1 pot ag: potentiates or activates human NPY-Y1 receptor; P25929; NPY-Y1 expressing cells, potentiator/agonist activation; activation, % at 3.6 µM; 220,000 compounds, 0.37% hits; AID 1304; in the data active = activation above about 33%, passing the limit was not always enough;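 also: cells stimulated with NPY at EC10 then isoproterenol at EC100; 0% = low agonist plus stimulus and 100% = saturating agonist plus stimulus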
Target sequence (P25929 whole entry, looked up): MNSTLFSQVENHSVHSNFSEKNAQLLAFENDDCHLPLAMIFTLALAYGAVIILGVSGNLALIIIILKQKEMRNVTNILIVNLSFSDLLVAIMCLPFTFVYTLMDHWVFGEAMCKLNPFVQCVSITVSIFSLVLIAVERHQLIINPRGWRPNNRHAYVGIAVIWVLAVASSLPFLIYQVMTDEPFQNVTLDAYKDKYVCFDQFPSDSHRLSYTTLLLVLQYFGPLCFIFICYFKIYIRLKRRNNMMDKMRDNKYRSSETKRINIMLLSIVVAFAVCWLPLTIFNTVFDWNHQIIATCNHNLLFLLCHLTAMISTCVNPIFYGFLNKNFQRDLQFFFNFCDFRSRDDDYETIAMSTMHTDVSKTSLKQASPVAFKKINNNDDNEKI
NPY-Y1 antag: blocks the human neuropeptide Y Y1 receptor; P25929; HEK293-CNG Y1 cells, membrane potential fluorescence; NPY at EC95, then isoproterenol; inhibition, % at 3.6 µM; 200,000 compounds, 1% hits; AID 1040;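 active = inhibition above the campaign mean inhibition of all tested compounds plus 3 SD, cut at about 20% in these data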;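 also: 0% = DMSO wells given NPY plus isoproterenol and 100% = isoproterenol alone without NPY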
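Material: Y1- and CNG-channel-expressing HEK293 cells / Probe or stimulus: NPY 25 nM then isoproterenol 1 µM plus Ro 20-1724 25 µM / Doses: 3.6 µM single dose, DMSO 0.4% / Schedule: compound incubation 1 h at room temperature, readout 45 min post-stimulation / Signal: membrane potential fluorescence / Benchmarks: isoproterenol-only wells as full block versus NPY-plus-isoproterenol wells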
NPY-Y2 antag: blocks the human neuropeptide Y Y2 receptor; P49146; 140,000 compounds, 0.99% hits; NPY-Y2 expressing cells, antagonist mode; inhibition, % at 2.7 µM;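 also: 0% = vehicle with agonist challenge and 100% = reference antagonist with challenge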
NPY1 antag conf: confirmation of human neuropeptide Y receptor Y1 antagonists. shares compounds with NPY-Y1 antag. HEK293-CNG NPY-Y1, membrane potential fluorescence, cAMP; NPY challenge against isoproterenol-raised cAMP. inhibition, % at 3.6 µM. 1,200 compounds, 21% hits. AID 1254; in the data active = inhibition above about 20%;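 also: 0% = vehicle with agonist plus stimulus and 100% = stimulus alone without agonist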
NPY-Y2 antag ct: human NPY-Y2 antagonism in NPY-Y1 counter-screen; AID 1255; inhibition, % at 3.6 µM; 1,200 compounds, 28% hits; HEK293 NPY-Y2 CNG membrane potential fluorescence; cells given NPY, then isoproterenol; shares compounds with NPY-Y1 antag;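 also: 0% = DMSO with agonist challenge and 100% = reference antagonist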
Numbers without * were called inactive; nt = no result given. Rule as the data show it, unless noted: active = inhibition above about 17%; inactive = the rest.

SMILES	NPY-Y2 PAM-ag	NPY1 pot ag	NPY-Y1 antag	NPY-Y2 antag	NPY1 antag conf	NPY-Y2 antag ct
CC1CC(C)CN(S(=O)(=O)c2ccc(C(=O)N(c3ccccn3)C3CCCCC3)cc2)C1 (stereo unspecified)	-5	-15	31*	nt	9	7
C=CCN(CC=C)CCOc1cccc(Oc2ccccc2)c1	-30	-40	15	nt	nt	nt
COC(=O)c1ccc(CSc2nc3c(c(=O)n2-c2ccccc2)SCC3)o1	-6	-14	1	4	nt	nt
CCOC(=O)c1c(C)n(-c2ccc(C)cc2)c2ccc(O)c(CN(C)C)c12	-14	-43	51*	nt	52*	55*
C/C=C(/C)C(=O)OC1c2c(ccc3ccc(=O)oc23)OC(C)(C)C1OC(=O)/C(C)=C\C (stereo unspecified)	-35	-13	22*	nt	12	31*
Cc1cc(-c2ccccc2)nc(Oc2cccc(C(F)(F)F)c2)c1S(C)(=O)=O	-17	-25	29*	6	6	2
O=C(/C(=C\c1ccccc1)c1nc2ccccc2[nH]1)c1ccc(Cl)cc1	11	-22	-2	1	nt	nt
Clc1ccc(-c2csc(=Nc3cccnc3)n2CCCn2ccnc2)cc1Cl	-4	-54	29*	16	19	14
CCOC(=O)CC1C(=O)NCCN1C(=O)c1cc2c(=O)n3ccccc3nc2s1 (stereo unspecified)	-17	-10	98*	3	1	3
CCCCN(c1ccc(C(=O)OC)cc1)S(=O)(=O)c1ccccc1	-15	-8	86*	nt	10	7
COc1ccc(/C(N)=N/OC(=O)CSc2ccc(C)cc2)cc1OC	-20	-31	21*	11	10	14
Cc1ccc(/C=N/NC(=O)c2ccccc2OCc2ccc(F)cc2)o1	-75	-107	22*	15	15	15
COc1ccc(CN(C)CC(=O)c2c(N)n(Cc3ccccc3)c(=O)n(C)c2=O)c(OC)c1	-3	-38	24*	14	11	8
Cc1cccc(/C(N)=N/OC(=O)COc2ccc(Cl)c(C)c2)c1	16	1	-3	11	nt	nt
Clc1ccc(-c2nnc(-c3ccccc3Cl)o2)cc1	-4	-12	25*	7	8	8
CCCCOc1ccc(CCC(=O)N/N=C/c2ccco2)cc1	-10	-1	nt	nt	nt	nt
N#C/C(=N\Nc1cccc2ccccc12)c1nnc2n1CCCCC2	0	1	20*	-1	-1	3
NNC(=O)c1cccc(S(=O)(=O)Nc2cccc(C(F)(F)F)c2)c1	2	20	nt	nt	nt	nt
c1ccc(OCc2nn3c(C4CCCCC4)nnc3s2)cc1	-14	-33	27*	9	6	5
Cc1nc2ccccn2c1-c1ccnn1S(=O)(=O)c1ccc(F)cc1	-2	-11	nt	nt	nt	nt
CN(c1ccc(OCc2nnc(-c3ccccc3)o2)cc1)S(=O)(=O)c1ccccc1	-16	-55	28*	15	12	14
C=CCOC(=O)C1=C[C@H](c2coc3ccccc3c2=O)[C@@H](CCCO)[C@H](OCC)O1	3	-20	0	nt	nt	nt
Cc1ccc(-n2cc(CNCCn3nc(C)cc3C)c(-c3ccc(F)cc3)n2)cc1	-7	-19	26*	nt	27*	14
COc1ccc(Nc2nc(N3CCCC3)nc(N3CCCC3)n2)c(OC)c1	1	8	-8	-4	nt	nt
CC1CCCC(NC(=O)CSc2ccc(F)cc2)C1C (stereo unspecified)	5	1	67*	nt	5	2
SMILES	NPY-Y2 PAM-ag	NPY1 pot ag	NPY-Y1 antag	NPY-Y2 antag	NPY1 antag conf	NPY-Y2 antag ct
Cc1c(C(=O)N2CCOCC2)[nH]c2c1C(=O)CC(c1ccccc1Cl)C2 (stereo unspecified)	-12	-13	24*	5	3	18*
CS(=O)(=O)Nc1ccccc1C(=O)O	6	11	-6	-1	nt	nt
Clc1nc(CN2CCOCC2)nc2sc3c(c12)CCC3	-5	-17	-4	nt	nt	nt
Cc1cc(C)nc(N/N=C/c2ccccc2Cl)n1	-21	12	nt	nt	nt	nt
CCOC(=O)C1=C2NC(=O)c3ccccc3N2C(=O)C1	6	1	7	nt	nt	nt
Cc1noc(C)c1C(=O)N1CCCC(C(=O)c2cccc(C(F)(F)F)c2)C1 (stereo unspecified)	-10	-1	0	nt	nt	nt
Cc1ccc(-c2nc(CCN3C(=O)c4ccccc4C3=O)cs2)cc1	-25	-33	25*	4	3	5
Cc1c(N/N=C(\C#N)C(=O)c2ccc(Cl)cc2)c(=O)n(-c2ccccc2)n1C	-13	-4	3	2	nt	nt
c1csc(-c2nn3cnnc3c3ccccc23)c1	1	-3	-2	nt	nt	nt
O=C(Cn1cnc2ccccc2c1=O)NNC(=O)c1ccccc1	10	7	nt	nt	nt	nt
Cc1noc(NS(=O)(=O)c2ccc(NC(=O)c3ccc(OC(C)C)cc3)cc2)c1C	13	14	54*	nt	-2	3
Cc1nc(C)c(C(=O)Nc2ccccc2)s1	-6	-25	-3	6	nt	nt
CCCCCCCCn1c2c(c(=N)c3ccccc31)CCC2	-66	-95	99*	nt	77*	74*
O=C(O)c1cc(NC(=O)c2ccc(Cl)c([N+](=O)[O-])c2)cc(C(=O)O)c1	2	13	-7	nt	nt	nt
COc1cccc(CN(C(=O)Cc2c[nH]c3ccccc23)C(C(=O)NC2CCCCC2)c2ccc(C)o2)c1 (stereo unspecified)	-1	-20	23*	16	13	14
CN(C)C(=O)CSc1nnc(-c2ccc(F)cc2)c2ccccc12	-21	9	nt	nt	nt	nt
O=C(CN1CCN(Cc2ccc(Cl)cc2)CC1)N/N=C/c1cccs1	6	-10	nt	nt	nt	nt
CCO[C@@H]1OC(C(=O)NCc2ccccc2)=C[C@H](C2CCCCC2)[C@H]1CCCO	6	17	-5	nt	nt	nt
O=C(CCl)Nc1ccc(N2CCCCCC2)cc1	4	3	-3	nt	nt	nt
CCN(C(=O)c1ccc(C(C)(C)C)cc1)c1nnc(Cn2nnc3ccccc32)s1	-64	-99	31*	4	41*	16
COCCCNCCCCOc1c(Cl)cc(C)cc1Br	-10	-39	31*	7	7	13
CCCCCCCn1c2c(c(=N)c3ccccc31)CCC2	-37	-90	66*	nt	60*	62*
S=c1[nH]ccn1-c1c(Cl)cccc1Cl	6	11	nt	nt	nt	nt
Cc1ccc(S(=O)(=O)N2CCOCC2)cc1NC(=O)CN1CCC(Cc2ccccc2)CC1	-38	-9	30*	nt	11	15
CC#CCN(CC#CC)S(=O)(=O)c1ccc(-n2cnnn2)c(OC)c1	10	2	21*	17	9	9
SMILES	NPY-Y2 PAM-ag	NPY1 pot ag	NPY-Y1 antag	NPY-Y2 antag	NPY1 antag conf	NPY-Y2 antag ct
CN1CCN(c2ccccc2NC(=O)COc2ccccc2)CC1	2	-26	21*	12	6	7
CCNC(=O)OCc1cn(-c2ccccc2)nn1	2	1	-1	nt	nt	nt
O=S(=O)(c1ccc2c(c1)OCCO2)N(Cc1ccc(F)cc1)Cc1nnc(-c2cccs2)o1	-16	-5	45*	14	14	8
O=C(Nc1ccccc1N1CCN(c2ccccc2)CC1)c1ccccc1F	-18	-7	36*	nt	18	16
CN(C)c1ccnc(Oc2ccccc2)c1C#N	18	-13	3	-1	nt	nt
O=C(C1=C(O)C(=O)N(CCc2ccccc2)C1c1cccnc1)c1ccco1 (stereo unspecified)	-5	-8	8	3	nt	nt
